Measurements: ChEMBL document CHEMBL1770061, “Synthesis and antiproliferative activity of new cytotoxic azanaphthoquinone pyrrolo-annelated derivatives: Part II” (Bioorg Med Chem Lett, 2011)
Values after ≈ are worked out from the molar mass of the structure shown. Active and inactive are the calls of the source. The rule behind the calls is not given here.

How the values were obtained:
[1] = tested on: NCI-H460; assay: Antiproliferative activity against human NCI-H460 cells assessed as growth inhibition at 3.16 ug/ml after 48 hrs by XTT assay; format: functional; conditions: for inhibition at 3.16 µg/mL: NCI-H460, 48 h
How it was run: (§1)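 This is the same 48 h XTT assay: 10-point half-log series, 0.3% final DMSO, 3 h XTT/PMS, A490, with untreated cells as 0% and blanks as 100% inhibition. Inhibition at the highest tested concentration was scored as none (<30%) or moderate (≥30%).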

[2] = tested on: SF-268; assay: Antiproliferative activity against human SF268 cells assessed as growth inhibition at 3.16 ug/ml after 48 hrs by XTT assay; format: functional; conditions: for inhibition at 3.16 µg/mL: SF-268, 48 h; how it was run: as §1
[3] = (§2) Antiproliferative activity against human RKOp27IND cells assessed as growth inhibition at 3.16 ug/ml after 48 hrs by XTT assay; format: functional; how it was run: as §1
[4] = organism: Homo sapiens; assay: as §2; format: functional; how it was run: as §1
[5] = tested on: SK-OV-3; assay: Antiproliferative activity against human SKOV3 cells assessed as growth inhibition at 3.16 ug/ml after 48 hrs by XTT assay; format: functional; conditions: for inhibition at 3.16 µg/mL: SK-OV-3, 48 h; how it was run: as §1
[6] = tested on: KB; assay: (§3) Antiproliferative activity against human KB/HeLa cells assessed as growth inhibition at 3.16 ug/ml after 48 hrs by XTT assay; format: functional; how it was run: as §1
[7] = (§4) Antiproliferative activity against human RKOp27 cells assessed as growth inhibition at 3.16 ug/ml after 48 hrs by XTT assay; format: functional; conditions: RKOp27, 48 h; how it was run: as §1
[8] = tested on: RKOp27; assay: as §4; format: functional; how it was run: as §1
[9] = Antiproliferative activity against human RKOp27 cells after 48 hrs by XTT assay; format: functional, cell-based; conditions: RKOp27, 48 h
How it was run: (§5)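 Compounds were added from DMSO stocks as a 10-point half-log dilution series, with final DMSO adjusted to 0.3%. Cells were incubated for 45 h at 37 °C/5% CO2, then with 1 mg/ml XTT plus PMS for a further 3 h. Absorbance at 490 nm was read after 48 h total. Untreated cells were set as 0% and cell-free blanks as 100% inhibition. EC50 came from nonlinear regression of at least two independent assays.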

[10] = tested on: SF-268; assay: Antiproliferative activity against human SF268 cells after 48 hrs by XTT assay; format: functional, cell-based; conditions: SF-268, 48 h; how it was run: as §5
[11] = Antiproliferative activity against human KB/HeLa cells after 48 hrs by XTT assay; format: functional, cell-based; how it was run: as §5
[12] = Chemical stability of the compound in KH2PO4/Na2HPO4 buffer at pH 5.5 after 6 hrs by NMR spectroscopy; format: physicochemical; conditions: pH 5.5, 6 h
How it was run: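 Compounds were exposed at 37 °C to a KH2PO4/Na2HPO4 buffer at pH 5.5, prepared according to the European Pharmacopoeia.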

[13] = tested on: NCI-H460; assay: Antiproliferative activity against human NCI-H460 cells after 48 hrs by XTT assay; format: functional, cell-based; conditions: NCI-H460, 48 h; how it was run: as §5
[14] = tested on: SK-OV-3; assay: Antiproliferative activity against human SKOV3 cells after 48 hrs by XTT assay; format: functional, cell-based; conditions: SK-OV-3, 48 h
How it was run: (§6)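 Compounds dissolved in DMSO were added as a 10-point half-log dilution series, with final DMSO adjusted to 0.3%. Cells were incubated 45 h at 37 °C/5% CO2, then XTT (1 mg/ml) plus PMS was added for 3 h more (48 h total). Absorbance was read at 490 nm. Untreated cells were set as 0% inhibition and cell-free blanks as 100%. EC50 was fitted by nonlinear regression from ≥2 independent assays and reported as mean ± SD.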

[15] = as §3; format: functional; how it was run: as §1
[16] = Antiproliferative activity against human RKOp27IND cells after 48 hrs by XTT assay; format: functional, cell-based; how it was run: as §6

Structure (SMILES) | inhibition at 3.16 µg/mL [1] [%] | inhibition at 3.16 µg/mL [3] [%] | inhibition at 3.16 µg/mL [7] [%] | EC50 [9] [µg/mL] | inhibition at 3.16 µg/mL [5] [%] | EC50 [10] [µg/mL] | EC50 [11] [µg/mL] | inhibition at 3.16 µg/mL [2] [%] | EC50 [13] [µg/mL] | EC50 [14] [µg/mL] | inhibition at 3.16 µg/mL [15] [%] | EC50 [16] [µg/mL] | also measured
CN(C)CCc1cn(CCOS(C)(=O)=O)c2c1C(=O)c1ccncc1C2=O | < 30 | < 30 | < 30 | – | – | – | – | – | – | – | – | – | inhibition [1]: inactive; inhibition [2]: inactive; inhibition [4]: inactive; inhibition [5]: inactive; inhibition [6]: inactive; inhibition [8]: inactive
CN(C)CCc1cn(CCNCCO)c2c1C(=O)c1ccncc1C2=O | < 30 | < 30 | – | > 3.16 | < 30 | > 3.16 | > 3.16 | – | – | – | – | – | –
O=C1c2ccncc2C(=O)c2c1ccn2CCCC1CO1 (centres undefined) | – | < 30 | – | > 3.16 | < 30 | – | > 3.16 | ≥ 30 | > 3.16 | – | – | – | Stability [12]: Stable
O=C1c2ccncc2C(=O)c2c1ccn2CCCCCCC(O)CN1CC1 (centres undefined) | – | < 30 | – | > 3.16 | < 30 | – | > 3.16 | < 30 | > 3.16 | – | – | – | –
CN(C)CCc1cn(CCCCCCCN2CC2)c2c1C(=O)c1ccncc1C2=O | – | < 30 | – | > 3.16 | – | – | > 3.16 | < 30 | > 3.16 | > 3.16 | – | – | –
CS(=O)(=O)OCCn1ccc2c1C(=O)c1cnccc1C2=O | – | ≥ 30 | < 30 | – | < 30 | – | – | < 30 | > 3.16 | – | < 30 | – | –
CN(C)CCc1cn(CCO)c2c1C(=O)c1ccncc1C2=O | < 30 | < 30 | – | > 3.16 | < 30 | – | > 3.16 | < 30 | – | – | – | – | –
O=C1c2ccncc2C(=O)c2c1ccn2CCCCN1CC1 | – | – | – | 0.299 (≈ 1.01 µM) | – | 1.89 (≈ 6.41 µM) | 0.549 (≈ 1.86 µM) | – | 0.727 (≈ 2.46 µM) | 2.19 (≈ 7.4 µM) | – | 2.23 (≈ 7.55 µM) | –
CN(C)CCCn1cc(CCN(C)C)c2c1C(=O)c1cnccc1C2=O | – | – | – | > 3.16 | – | > 3.16 | > 3.16 | – | > 3.16 | > 3.16 | – | > 3.16 | –
O=C1c2ccncc2C(=O)c2c1ccn2CC1CO1 (centres undefined) | – | – | – | 0.026 (≈ 0.102 µM) | – | 0.2 (≈ 0.787 µM) | 0.062 (≈ 0.244 µM) | – | 0.062 (≈ 0.244 µM) | 0.265 (≈ 1.04 µM) | – | 1.3 (≈ 5.11 µM) | Stability [12]: Stable
O=C1c2ccncc2C(=O)c2c1ccn2CCCCCCC1CO1 (centres undefined) | < 30 | < 30 | < 30 | – | < 30 | – | – | < 30 | – | – | < 30 | – | Stability [12]: Stable
CS(=O)(=O)OCCCCCCCn1ccc2c1C(=O)c1cnccc1C2=O | < 30 | < 30 | < 30 | – | < 30 | – | – | < 30 | – | – | < 30 | – | –
CN(C)CCc1cn(CCCCN2CC2)c2c1C(=O)c1ccncc1C2=O | – | – | – | 0.205 (≈ 0.559 µM) | – | 1.39 (≈ 3.8 µM) | 0.512 (≈ 1.4 µM) | – | 0.722 (≈ 1.97 µM) | 1.51 (≈ 4.12 µM) | – | 1.35 (≈ 3.68 µM) | –
O=C1c2ccncc2C(=O)c2c1ccn2CCCCCCCN1CC1 | – | – | – | 1.19 (≈ 3.54 µM) | – | > 3.16 | > 3.16 | – | > 3.16 | > 3.16 | – | > 3.16 | –
CNCCn1cc(CCN(C)C)c2c1C(=O)c1cnccc1C2=O | – | – | – | > 3.16 | – | > 3.16 | > 3.16 | – | > 3.16 | > 3.16 | – | > 3.16 | –
O=C1c2c(O)ccc(O)c2C(=O)c2c(NCCNCCO)ccc(NCCNCCO)c21 [MITOXANTRONE] | – | – | – | 0.0865 (≈ 0.195 µM) | – | 0.315 (≈ 0.709 µM) | 0.355 (≈ 0.799 µM) | – | 0.122 (≈ 0.275 µM) | 0.121 (≈ 0.272 µM) | – | 0.763 (≈ 1.72 µM) | –
CS(=O)(=O)OCCCCn1ccc2c1C(=O)c1cnccc1C2=O | – | < 30 | – | > 3.16 | < 30 | > 3.16 | > 3.16 | – | > 3.16 | – | – | – | –
CN(C)CCCc1c[nH]c2c1C(=O)c1ccncc1C2=O | – | < 30 | < 30 | – | < 30 | – | – | < 30 | – | – | < 30 | – | –
CN(C)CCc1cn(CCCCO)c2c1C(=O)c1ccncc1C2=O | < 30 | < 30 | < 30 | – | < 30 | – | – | < 30 | – | – | < 30 | – | –
CN(C)CCc1cn(CCN(C)C)c2c1C(=O)c1ccncc1C2=O | < 30 | < 30 | < 30 | – | < 30 | – | – | < 30 | – | – | < 30 | – | –
CN(C)CCc1cn(CCCCCCCOS(C)(=O)=O)c2c1C(=O)c1ccncc1C2=O | – | – | – | – | – | – | – | – | – | – | – | – | Stability [12]: Unstable
CN(C)CCCc1cn(CCCN(C)C)c2c1C(=O)c1ccncc1C2=O | – | < 30 | – | > 3.16 | < 30 | – | – | < 30 | > 3.16 | – | < 30 | – | –
CN(C)CCc1cn(CCCCOS(C)(=O)=O)c2c1C(=O)c1ccncc1C2=O | – | – | – | – | – | – | – | – | – | – | – | – | Stability [12]: Unstable
O=C1c2ccncc2C(=O)c2c1ccn2CCCC(O)CN1CC1 (centres undefined) | – | < 30 | – | > 3.16 | < 30 | – | > 3.16 | < 30 | > 3.16 | – | – | – | –
CN(C)CCc1c[nH]c2c1C(=O)c1ccncc1C2=O | < 30 | < 30 | < 30 | – | < 30 | – | – | < 30 | – | – | < 30 | – | –
CN(C)CCc1cn(CCCCCCCO)c2c1C(=O)c1ccncc1C2=O | < 30 | < 30 | < 30 | – | < 30 | – | – | < 30 | – | – | < 30 | – | –
O=C1c2ccncc2C(=O)c2c1ccn2CCN1CC1 | – | – | – | > 3.16 | < 30 | > 3.16 | > 3.16 | – | > 3.16 | – | – | > 3.16 | –
CN(C)CCc1cn(CCN2CC2)c2c1C(=O)c1ccncc1C2=O | – | – | – | 0.784 (≈ 2.32 µM) | – | 2.41 (≈ 7.12 µM) | 0.972 (≈ 2.87 µM) | – | > 3.16 | 2.74 (≈ 8.09 µM) | – | 2.36 (≈ 6.99 µM) | –
O=C1c2ccncc2C(=O)c2c1ccn2CC(O)CN1CC1 (centres undefined) | – | – | – | 0.899 (≈ 3.02 µM) | – | > 3.16 | 0.747 (≈ 2.51 µM) | – | 2.21 (≈ 7.44 µM) | > 3.16 | – | > 3.16 | –
